# Assay results collected from several papers.
# Lines come from different studies, so protocols differ.
# Target: Protein-tyrosine kinase 6 (PTK6, Homo sapiens, UniProt Q13882)
Structure (SMILES),effect on,mode,method,concentration,endpoint,result
FC(F)(F)Oc1cccc(-c2cnc3ccc(-c4ccncc4)nn23)c1,enzyme activity,inhibitor,radiometric,5 µM,activity vs control,70%
O=C1CCc2cc(Nc3cc(OC4CCOCC4)c([N+](=O)[O-])cc3Cl)ccc2N1,cell-free assay,,competition with immobilised ligand,1 µM,remaining binding,100%
Cc1sc(C(=O)NC2COC2)cc1-n1cc(NC(=O)Nc2c(F)cccc2Cl)cn1,enzyme activity,inhibitor,,10 µM,remaining activity,78.9%
CC(=O)C1=C(C)N(c2cccc(C(F)(F)F)c2)C(=O)N[C@@H]1c1ccc(C#N)nc1,cell-free assay,,competition with immobilised ligand,1 µM,remaining binding,100%
Cc1cc(NC(=O)c2cccc3cc(-c4cccc5[nH]nc(N)c45)ccc23)ccc1F,enzyme activity,inhibitor,,0.1 µM,activity vs control,97%
Nc1nc(Nc2ccc(S(N)(=O)=O)cc2)nn1C(=O)c1c(F)cccc1F,cell-free assay,,,0.5 µM,remaining signal,83.9%
O=C(Nc1cnn(-c2csc(C(=O)NC3COC3)c2)c1)Nc1ccccc1Cl,enzyme activity,inhibitor,,5 µM,remaining activity,118%
CCCOc1ccc(OC)c(F)c1C(=O)c1ccc(C(=O)N[C@@H]2CNC[C@H]2NC(=O)c2ccc3[nH]ncc3c2)cc1,enzyme activity,inhibitor,,10 µM,remaining activity,97%
COc1cc(Nc2cnc(C#N)c(O[C@H](C)CN(C)C)n2)ncc1-c1cnn(C)c1,enzyme activity,inhibitor,radiometric,1 µM,remaining activity,98%
CC(C)(C)c1nc2c(s1)c1nc(N)ncc1c1ccc(NS(=O)(=O)c3c(F)cccc3F)c(F)c12,enzyme activity,inhibitor,radiometric,1 µM,remaining activity,104%
CC(C)(O)[C@H]1CC[C@H](Nc2ccc3ncc(-c4cccc(C(F)(F)F)c4)n3n2)CC1,enzyme activity,inhibitor,,1 µM,remaining activity,50.4%
CC/C(=N\NC(=O)NCc1cccc(O)c1)c1ccc(O)c(C)c1O,enzyme activity,inhibitor,,0.1 µM,inhibition,-3%
COc1cc(Cl)c(C(=O)N[C@@H](CN[C@H]2CC[C@@H](N)CC2)Cc2ccc(C#N)cc2)cc1-c1ccc(CN[C@H](C)c2ccc(C)cc2)o1,enzyme activity,inhibitor,,1 µM,remaining activity,98%
NS(=O)(=O)c1cc(NC(=O)C2(c3ccccc3Cl)CC2)ccc1Oc1cccc(Cl)c1,cell-free assay,,competition with immobilised ligand,1 µM,remaining binding,99%
Cc1ccc(C(=O)NCc2ccsc2)cc1C#Cc1cn(C(C)C)c2ncnc(N)c12,enzyme activity,inhibitor,,1 µM,activity vs control,7%
COc1cc2ncnc(Nc3ccc(Oc4ccccc4)cc3C)c2cc1OC,enzyme activity,inhibitor,,1 µM,inhibition,95%
O=C(NS(=O)(=O)c1ccc(NCC2CCOCC2)c([N+](=O)[O-])c1)c1ccc(N2CCN(Cc3ccc(C(F)(F)F)cc3-c3ccc(Cl)cc3)CC2)cc1Oc1cnc2[nH]ccc2c1,cell-free assay,,competition with immobilised ligand,1 µM,remaining binding,100%
O=C1NC(=O)c2cc(Nc3ccc(F)cc3)c(Nc3ccc(F)cc3)cc21,cell-free assay,,,0.5 µM,remaining signal,95.1%
Cc1cc(C)c(-n2ccn3nc(-c4cccnc4)cc23)cc1NC(=O)c1cc(C#N)cc(S(F)(F)(F)(F)F)c1,cell-free assay,,competition with immobilised ligand,0.1 µM,remaining binding,99.5%
CN(C)C1CCN(CC#Cc2nn(C3CCCC3)c3nc(NCc4ccccc4)ncc23)C1 (stereo not shown),enzyme activity,inhibitor,FRET,0.1 µM,inhibition,-2%
CNC(=O)c1cc(Oc2ccc(NC(=O)Nc3ccc(Cl)c(C(F)(F)F)c3)cc2)ccn1,enzyme activity,inhibitor,,10 µM,inhibition,58%
CC(=O)N1CCC(c2ccc(C(=O)NC3=NCCN3)cc2C(F)(F)F)CC1,cell-free assay,,competition with immobilised ligand,1 µM,remaining binding,88%
Cc1ccc(Nc2nccc(N(C)c3ccc4c(C)n(C)nc4c3)n2)cc1S(N)(=O)=O,enzyme activity,inhibitor,,0.3 µM,inhibition,23%
Cc1ccc(NC(=O)c2ccc(C)c(C(F)(F)F)c2)cc1C#Cc1nn(C2CCC(O)CC2)c2ncnc(N)c12 (stereo not shown),cell-free assay,,,10 µM,remaining signal,-1%
CNC(=O)Nc1ccc2c(c1)[C@@]1(CC2)OC(=O)N(CC(=O)N(Cc2ccc(F)cc2)[C@@H](C)C(F)(F)F)C1=O,cell-free assay,,competition with immobilised ligand,1 µM,remaining binding,90%
CCN(CC)CCNC(=O)c1c(C)[nH]c(/C=C2\C(=O)Nc3ccc(F)cc32)c1C,enzyme activity,inhibitor,,0.3 µM,inhibition,6%
COc1ccc2c(O[C@@H]3C[C@H]4C(=O)N[C@]5(C(=O)O)CC5/C=C\CCCCC[C@H](NC(=O)OC5CCCC5)C(=O)N4C3)cc(-c3csc(NC(=O)C(C)C)n3)nc2c1C (stereo partly shown),cell-free assay,,competition with immobilised ligand,1 µM,remaining binding,97%
O=C1Nc2ccc(Cl)cc2C1=Cc1cc(Cl)c(O)c(Cl)c1,cell-free assay,,,0.5 µM,remaining signal,73.8%
